Bioassay records deposited in PubChem BioAssay by Broad Institute.
PDI inh: blocks human protein disulfide isomerase activity; P07237; PDI insulin aggregation turbidity, A650, 90 min; AID 588391; inhibition, % at 10 µM; 350,000 compounds, 0.052% hits;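 active = mean inhibition across replicates of 30% or more, whatever share of single replicates reach that level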
CAL PDZ FP-1: blocks peptide binding to human CAL PDZ domain; Q9HD26; purified CAL PDZ, TMR-peptide fluorescence polarization, 1 h; inhibition, % at 20 µM; 330,000 compounds, 0.02% hits; AID 504414;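 active = highest replicate inhibition of at least 40%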
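System: tagged CAL PDZ domain. Schedule: 1 h room-temperature incubation prior to read. Signal: fluorescence polarization (mP). Measure: percent inhibition from loss of millipolarization.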
RAD54 branch: inhibitors of human RAD54 branch migration. Q92698. RAD54 Holliday junction branch migration, FAM/BHQ fluorescence. inhibition, % at 10.4 µM. 360,000 compounds, 0.14% hits. AID 602329;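 active = mean normalized replicate activity at least 40 and at least half of replicates scoring 40 or more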;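 also: inhibitors cause a drop in the FAM fluorescence signal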
ERp5 block: blocks human ERp5 reductase activity on insulin; Q15084; ERp5 insulin aggregation, absorbance 650 nm, 90 min; inhibition, % at 9.99 µM; 350,000 compounds, 0.05% hits; AID 651711;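 active = mean replicate inhibition above about 25%, with every replicate also reaching it, limit read from the data, passing the limit was not always enough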
Target sequence (Q15084 whole entry, looked up): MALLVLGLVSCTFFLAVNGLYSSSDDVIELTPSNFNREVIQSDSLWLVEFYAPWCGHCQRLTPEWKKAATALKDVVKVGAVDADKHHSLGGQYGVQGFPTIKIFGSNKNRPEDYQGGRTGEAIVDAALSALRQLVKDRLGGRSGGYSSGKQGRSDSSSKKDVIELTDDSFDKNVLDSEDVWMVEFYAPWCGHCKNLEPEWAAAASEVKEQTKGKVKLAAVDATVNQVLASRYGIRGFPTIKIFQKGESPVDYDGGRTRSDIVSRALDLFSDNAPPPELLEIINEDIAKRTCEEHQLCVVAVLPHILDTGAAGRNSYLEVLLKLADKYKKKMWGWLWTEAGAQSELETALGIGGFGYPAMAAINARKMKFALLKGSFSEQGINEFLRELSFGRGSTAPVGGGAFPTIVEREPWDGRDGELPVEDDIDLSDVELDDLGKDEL
CAL PDZ FP-2: CAL PDZ (human) peptide binding inhibition | inhibition, % at 24.9 µM | Q9HD26 | AID 602252 | 300,000 compounds, 0.92% hits | purified CAL PDZ, TMR-peptide fluorescence polarization, 1 h;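 active = mean inhibition of at least 30% with at least half of replicates also reaching 30%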
RAD52 inh: RAD52 (human) annealing inhibition; recombinant RAD52 DNA annealing, FRET fluorescence; P43351; inhibition, % at 18.7 µM; 360,000 compounds, 0.46% hits;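 active = every replicate showing at least 50% inhibition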
A number is an active result; . = inactive; / = no result shown; + = active, no number; ! = not confirmed by another sample. An excerpt weighted towards active compounds, which were near 1% of everything screened.

SMILES	PDI inh	CAL PDZ FP-1	RAD54 branch	ERp5 block	CAL PDZ FP-2	RAD52 inh
COc1ccc(-n2nc(C(=O)NCC(=O)N3CCN(c4cccc(Cl)c4)CC3)c3ccccc3c2=O)c(OC)c1	.	.	.	.	/	.
COc1ccc(OCC(=O)Nc2ccc3c(c2)nc(CN2CCCC2)n3C)cc1	.	.	.	/	58	/
COc1ccc2[nH]cc(CCNS(=O)(=O)c3ccc(NC(C)=O)cc3)c2c1	.	.	.	.	.	.
C[C@H](CO)N1C[C@H](C)[C@@H](CN(C)S(=O)(=O)c2ccc(Cl)cc2)OCCCC[C@H](C)Oc2ccc(NC(=O)NC3CCCCC3)cc2C1=O	/	/	.	.	/	.
CCn1ccnc1CN1CCc2c([nH]c3ccccc23)C1C(C)(C)C (centres undefined)	.	.	/	.	80	.
COc1cc(NC(=O)c2ccc(N3CCCC3=O)cc2)cc(OC)c1	.	.	.	.	.	.
Cc1c(-c2nc(-c3ccncc3)no2)cccc1[N+](=O)[O-]	.	.	/	.	69	.
O=C(Nc1ccc(F)cc1)c1cc(Cl)sc1Cl	.	.	/	.	87.2	.
C/C=C/c1ccc([C@H]2[C@@H](CO)N[C@@H]2CNC(=O)CC2CC2)cc1	/	/	.	/	/	/
C/C(=C\C(=O)O)C12CC3CC(CC(C3)C1)C2	.	/	.	/	31	/
CO[C@H]1CN(C)C(=O)c2cc(NS(C)(=O)=O)ccc2OC[C@H](C)N(CC2CC2)C[C@H]1C	/	/	.	.	/	.
Cc1nn(CC(=O)NCCc2ccccc2)c(=O)c2cccn12	.	.	.	.	46.2	.
O=C(Nc1cc(Cl)cc(Cl)c1)N1CCCN(Cc2ccccc2)CC1	.	.	.	.	37	.
CC(C)c1csc(CN2CCC(N3CCC(C(=O)NCC4CCCO4)CC3)CC2)n1 (centres undefined)	.	.	/	.	39.1	.
O=C(NCC[C@H]1CC[C@@H](NC(=O)C2CCCC2)[C@H](CO)O1)Nc1ccc(Cl)cc1	/	/	.	.	/	.
Cc1ccccc1NNC(=O)C(=O)NNc1ccccc1C	.	.	/	.	33	.
CCNC(=O)C[C@H]1CC[C@@H]2[C@H](COC[C@@H](O)CN2C(=O)Nc2cccc(OC)c2)O1	/	/	.	.	/	.
CCCn1nnnc1NCc1c(Cl)cccc1Cl	.	.	/	.	.	.
CCC(C)(C(=O)NC1CCCCC1)N(C)C(=O)c1ccccn1 (centres undefined)	.	.	.	/	53.3	/
O=C(Nc1ccc([N+](=O)[O-])cc1)c1cc(Cl)sc1Cl	.	.	.	.	.	.
O=C(NC1CCCC1)c1ccc(CS(=O)(=O)c2ccc(Cl)cc2)o1	.	.	.	.	70	.
O=C(C=C1CCN(c2ncc(C(F)(F)F)cc2Cl)CC1)NNC(=O)Nc1ccc(Cl)cc1	.	.	.	/	74.0	/
C[C@H](CO)N1C[C@H](C)[C@H](CN(C)C(=O)CCC(F)(F)F)OCCCC[C@H](C)Oc2ccc(NS(=O)(=O)c3ccc(Cl)cc3)cc2C1=O	/	/	.	81	/	.
C[C@H](CO)N1C[C@H](C)[C@H](CN(C)C(=O)Nc2cccc(F)c2)OCc2ccccc2-c2ccccc2C1=O	/	/	.	.	/	.
CC(C)[C@@H](C)NC(=O)N(C)C[C@H]1OCc2ccccc2-c2c(n(C)c3ccccc23)C(=O)N([C@H](C)CO)C[C@H]1C	/	/	.	.	/	.
SMILES	PDI inh	CAL PDZ FP-1	RAD54 branch	ERp5 block	CAL PDZ FP-2	RAD52 inh
CN(C(=O)c1cccc(NC(=O)c2ccccc2)c1)C1CCCCC1	.	.	.	.	47.6	.
CCC1Oc2ccc(C)cc2N(CC(=O)NCCCN2CCCC2)C1=O (centres undefined)	.	.	.	.	35.8	.
Cc1ccc(NC(=O)C(c2ccc(Cl)cc2)N2CCOCC2)cc1 (centres undefined)	.	.	/	.	43	.
CCC(=O)Nc1ccc2c(c1)C(=O)N(C)C[C@H](OC)[C@H](C)CN(C(=O)C1CCC1)[C@H](C)CO2	/	/	.	.	/	.
N#Cc1cccc(-c2ccc(C3[C@@H]4CN(C(=O)Nc5ccccc5)C[C@H]3N4)cc2)c1 (some centres undefined)	/	/	/	.	/	.
Cc1ccc(-n2c(C)c3c(C)nnc(C)c3c2C)cc1N	.	.	.	.	.	.
Cc1ccc(COc2ccc3c(c2)OCO3)cc1	.	.	.	.	39.6	.
O=C(C[C@H]1C=C[C@@H](NC(=O)C2CCC2)[C@H](CO)O1)NCc1ccccc1Cl	/	/	.	.	/	.
CCCC#Cc1ccc2c(c1)O[C@@H](CN(C)C(=O)CN(C)C)[C@@H](C)CN([C@@H](C)CO)S2(=O)=O	/	/	.	.	/	.
COc1ccccc1C(=O)N/N=C/C(C)=C/c1ccccc1	.	.	.	.	35	.
O=C(C[C@H]1CC[C@@H](NC(=O)Nc2ccc3c(c2)OCO3)[C@@H](CO)O1)NCCCN1CCOCC1	/	/	/	/	/	.
COc1cc(-c2oc3cc(O)cc(O)c3c(=O)c2O[C@@H]2O[C@H](COC3O[C@@H](C)[C@H](O)[C@@H](O)[C@H]3O)[C@@H](O)[C@H](O)[C@H]2O)ccc1O (some centres undefined)	56	.	.	.	.	.
CC(=O)N1CCc2cc(S(=O)(=O)NCc3ccc(C)cc3)ccc21	.	.	.	.	.	.
O=C(C[C@H]1C[C@@H]2c3cc(NC(=O)NC4CCCC4)ccc3O[C@@H]2[C@@H](CO)O1)NCc1ccc(Oc2ccccc2)cc1	/	/	.	.	/	.
COc1ccc(NC(=O)N(C)C[C@H]2Oc3ccc(NS(=O)(=O)c4ccccc4)cc3CC(=O)N([C@@H](C)CO)C[C@H]2C)cc1	/	/	/	.	/	.
O=C(NCCCN1CCOCC1)/C(=C/c1ccc(-c2cccc([N+](=O)[O-])c2)o1)NC(=O)c1ccccc1	.	/	.	.	/	.
O=[N+]([O-])c1ccc(C2=NN(CCO)C(=Nc3ccc(OC(F)(F)F)cc3)SC2)cc1	.	.	/	.	30.7	.
C[C@@H]1CN([C@H](C)CO)S(=O)(=O)c2ccc(-c3ccc(F)cc3)cc2O[C@@H]1CN(C)CC1CC1	/	/	.	27	/	.
C[C@H](CO)N1C[C@H](C)[C@@H](CN(C)S(C)(=O)=O)Oc2cc(C#CC3CCCC3)ccc2S1(=O)=O	/	/	.	.	/	.
COC(=O)C1=C(C)NC(C)=C(C(=O)OC)C1c1ccco1	.	.	/	.	91	.
C[C@H]1CN([C@@H](C)CO)C(=O)c2cc(NC(=O)Nc3cccc4ccccc34)ccc2O[C@H]1CN(C)C(=O)Nc1ccc(C(F)(F)F)cc1	/	/	.	.	/	.
CN(Cc1nc2ccccc2[nH]1)C(=O)C1CCC(=O)N(C2CCCC2)C1 (centres undefined)	.	.	.	.	.	.
